Source: PubChem BioAssay
CHRM4 agonist – agonists of human muscarinic M4 receptor (CHRM4) | P08173 | CHO-K1 hM4/Gqi5, Fluo-8 calcium fluorescence; vehicle 0%, full acetylcholine response 100% | activation, % at 3 µM | 0.14% of 360,000 active | AID 624127;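 active = activation above the run mean over all test wells plus 3 SD, cut at about 32% in these data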;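 note: peak over basal fluorescence ratio per well then scaled between controls; 0% = DMSO wells and 100% = acetylcholine at EC100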
Target sequence (P08173 whole entry, looked up): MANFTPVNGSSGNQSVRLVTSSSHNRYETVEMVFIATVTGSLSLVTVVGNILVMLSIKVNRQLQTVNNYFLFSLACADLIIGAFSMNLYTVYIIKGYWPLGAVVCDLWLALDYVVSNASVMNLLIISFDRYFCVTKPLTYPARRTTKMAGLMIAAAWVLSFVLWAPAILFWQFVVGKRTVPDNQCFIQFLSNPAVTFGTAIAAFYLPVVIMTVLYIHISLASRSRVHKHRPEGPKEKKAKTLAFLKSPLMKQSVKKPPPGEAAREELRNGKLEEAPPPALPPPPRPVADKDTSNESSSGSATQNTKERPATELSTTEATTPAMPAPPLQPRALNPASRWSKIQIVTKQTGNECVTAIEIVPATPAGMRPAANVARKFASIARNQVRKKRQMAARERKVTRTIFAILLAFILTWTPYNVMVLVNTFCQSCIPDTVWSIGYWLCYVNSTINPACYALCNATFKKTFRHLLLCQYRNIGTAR
M4 PAM – potentiates acetylcholine response at human M4 receptor. P08173. CHO-K1 hM4/Gqi5, Fluo-8 calcium fluorescence, ACh EC20; 0% = ACh EC20, 100% = maximal ACh. activation, % at 3 µM. 0.4% of 360,000 active;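 active = activation above its plate's cutoff, the mean activation of sample wells plus 3 SD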
CHRM5 antagonist – blocks acetylcholine activation of human M5 receptor; P08912; CHO-hM5 cells, Fluo-8 calcium fluorescence, ACh EC80; inhibition, % at 3 µM; 0.59% of 360,000 active; AID 624040;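 active = inhibition above a per-plate cutoff, the mean of that plate's test compounds plus 3 SD, cut at about 27% in these data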;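 note: 0% = acetylcholine EC80 with DMSO and 100% = DMSO without agonist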
CHRM5 agonist – CHRM5 agonism in calcium assay | P08912 | CHO-K1 hM5 cells, Fluo-8 calcium fluorescence; 0% DMSO wells, 100% maximal acetylcholine response | activation, % at 3 µM | 0.19% of 360,000 active;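 active = activation above the run's mean over test compounds plus 3 SD, cut at about 23% in these data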;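 note: signal is peak over basal fluorescence ratio across the kinetic read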
CHRM4 antagonist – blocks acetylcholine activation of human M4 receptor; inhibition, % at 3 µM; 0.73% of 360,000 active; CHO-hM4 cells, ACh EC80, Fluo-8 calcium fluorescence; P08173;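 active = inhibition above its plate's cutoff, the mean inhibition of sample wells plus 3 SD, cut at about 27% in these data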;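 note: 0% = acetylcholine EC80 with DMSO and 100% = DMSO without agonist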
CHRM5 PAM – potentiates acetylcholine response at human M5 receptor; P08912; CHO-K1 hM5, Fluo-8 calcium, ACh EC20 PAM; 0% = ACh EC20, 100% = ACh EC100; activation, % at 3 µM; 0.3% of 360,000 active; AID 624038;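 active = activation above the run cutoff, the mean activation of all test compounds plus 3 SD, cut at about 18% in these data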
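Assay system: CHO-K1 hM5 cells / Incubation: Fluo-8 loading 80 min at 37 °C plus 30 min room temperature / Technique: Fluo-8 calcium dye fluorescence, kinetic read / Repeats: single replicate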
Starred values were filed as active, the others as inactive. In the library only some 1.8% were active in any assay of this set; here they are far more common.

What do the screens show for `O=C(OCCN1CCCCC1)c1ccccc1Br`?
CHRM4 agonist: 11; M4 PAM: -16; CHRM5 antagonist: 21; CHRM5 agonist: -4; CHRM4 antagonist: 6; CHRM5 PAM: -11

How did O=C(Cn1ccccc1=S)c1ccc(Cl)c(Cl)c1 do in these assays?
CHRM4 agonist: 2; M4 PAM: -3; CHRM5 antagonist: 16; CHRM5 agonist: -8; CHRM4 antagonist: -1; CHRM5 PAM: -13

How did Cc1ccc(S(=O)(=O)N2C[C@H]3[C@H]4C(=O)N(Cc5ccccc5)C(=O)[C@H]4CC(=O)[C@H]3[C@@H]2c2ccccc2)cc1 do in these assays?
CHRM4 agonist: 3; M4 PAM: -2; CHRM5 antagonist: 5; CHRM5 agonist: 3; CHRM4 antagonist: -2; CHRM5 PAM: -1

Results for CCN(CC(=O)Nc1ccc2c(c1)OCCO2)C(=O)/C=C/c1ccc(OC)cc1OC ?
CHRM4 agonist: 5; M4 PAM: 0; CHRM5 antagonist: 17; CHRM5 agonist: -3; CHRM4 antagonist: -3; CHRM5 PAM: -8

What do the screens show for `COc1ccc(CN2C(=O)CN(S(C)(=O)=O)CC2(C)C(=O)NC(C)C)cc1` (configuration not stated)?
CHRM4 agonist: 2; M4 PAM: 7; CHRM5 antagonist: -12; CHRM5 agonist: 4; CHRM4 antagonist: -1; CHRM5 PAM: 12

How did CC(C)(C)NC(=O)C(C1CC1)n1c(-c2ccccc2)nc2ccccc21 (configuration not stated) do in these assays?
CHRM4 agonist: 3; M4 PAM: 24*; CHRM5 antagonist: -9; CHRM5 agonist: 0; CHRM4 antagonist: 0; CHRM5 PAM: 7

How did CCN(CC(=O)Nc1ccc(OC)cc1)C(=O)Cc1ccsc1 do in these assays?
CHRM4 agonist: 1; M4 PAM: 22*; CHRM5 antagonist: -5; CHRM5 agonist: 2; CHRM4 antagonist: -23; CHRM5 PAM: -1

How did O=[N+]([O-])c1cccc(/C=N/Nc2nc(NCc3ccccc3)nc(N3CCOCC3)n2)c1O do in these assays?
CHRM4 agonist: 46*; M4 PAM: -11; CHRM5 antagonist: 14; CHRM5 agonist: 11; CHRM4 antagonist: -1; CHRM5 PAM: -3

What do the screens show for `Cc1cccc(C)c1NC(=O)C1CCCN(CCCc2ccccc2)C1` (configuration not stated)?
CHRM4 agonist: 2; M4 PAM: -25; CHRM5 antagonist: 22; CHRM5 agonist: -11; CHRM4 antagonist: 83*; CHRM5 PAM: -34

What do the screens show for `COc1ccc2sc(-c3ccc(S(C)(=O)=O)cc3)c(C#CCO)c2c1`?
CHRM4 agonist: 7; M4 PAM: -2; CHRM5 antagonist: 17; CHRM5 agonist: 2; CHRM4 antagonist: 6; CHRM5 PAM: -16

Results for Cc1oc(C(C)(C)C)cc1C(=O)NCc1ccc2c(c1)OCO2 ?
CHRM4 agonist: 2; M4 PAM: 2; CHRM5 antagonist: 9; CHRM5 agonist: 1; CHRM4 antagonist: -10; CHRM5 PAM: 0

What do the screens show for `C=CCN(c1ccccc1OC)S(=O)(=O)c1cccc(C(=O)OCC(=O)c2c(N)n(C)c(=O)n(C)c2=O)c1`?
CHRM4 agonist: 15; M4 PAM: -13; CHRM5 antagonist: 27*; CHRM5 agonist: -3; CHRM4 antagonist: 14; CHRM5 PAM: -34

What do the screens show for `CCc1nc2c(OCC(=O)c3ccc(F)cc3)cccn2c1N(C)C(=O)c1cccs1`?
CHRM4 agonist: 14; M4 PAM: -4; CHRM5 antagonist: 22; CHRM5 agonist: 1; CHRM4 antagonist: -9; CHRM5 PAM: -13

How did CC(=O)N1CCC(C(=O)N2c3ccccc3N=C(c3ccc4c(c3)OCO4)C2C(=O)Nc2c(C)cccc2C)CC1 (configuration not stated) do in these assays?
CHRM4 agonist: 3; M4 PAM: 10; CHRM5 antagonist: 2; CHRM5 agonist: -3; CHRM4 antagonist: -5; CHRM5 PAM: -7

What do the screens show for `COc1cc(C2NC(=O)N(C)C(C)=C2C(=O)OCc2ccccc2)cc(Br)c1O` (configuration not stated)?
CHRM4 agonist: 3; M4 PAM: 14*; CHRM5 antagonist: -10; CHRM5 agonist: 0; CHRM4 antagonist: -6; CHRM5 PAM: 4

What do the screens show for `COc1ccc(/C=C(/C#N)C(=O)Nc2cc(C)ccc2C)cc1C(=O)O`?
CHRM4 agonist: 1; M4 PAM: 29*; CHRM5 antagonist: 2; CHRM5 agonist: 2; CHRM4 antagonist: 4; CHRM5 PAM: 1

How did O=S1(=O)N=C(Nc2ccc(O)cc2)c2ccccc21 do in these assays?
CHRM4 agonist: 1; M4 PAM: 6; CHRM5 antagonist: -8; CHRM5 agonist: 5; CHRM4 antagonist: -6; CHRM5 PAM: 21*

Results for CC1(C)N=C(SCC(=O)Nc2ccc(Cl)cc2Cl)C(c2ccccc2)=N1 ?
CHRM4 agonist: 0; M4 PAM: -1; CHRM5 antagonist: -2; CHRM5 agonist: -10; CHRM4 antagonist: -2; CHRM5 PAM: -1

How did C[C@@H]1CN([C@H](C)CO)C(=O)CCCn2nncc2CO[C@H]1CN(C)Cc1ccc(Oc2ccccc2)cc1 do in these assays?
CHRM4 agonist: 1; M4 PAM: -13; CHRM5 antagonist: 3; CHRM5 agonist: -4; CHRM4 antagonist: 37*; CHRM5 PAM: -4

Results for CC1(C)O[C@@H]2C[C@H]3[C@@H]4CCC5=CC(=O)C=C[C@]5(C)[C@@]4(F)[C@@H](O)C[C@]3(C)[C@]2(C(=O)CO)O1 ?
CHRM4 agonist: 2; M4 PAM: -15; CHRM5 antagonist: 6; CHRM5 agonist: 1; CHRM4 antagonist: 46*; CHRM5 PAM: -13

Results for CCOC(=O)CSc1nc(C)nc2c1sc1nc(C)c(C(C)=O)c(-c3ccc(OC)cc3)c12 ?
CHRM4 agonist: 1; M4 PAM: 20*; CHRM5 antagonist: 5; CHRM5 agonist: 1; CHRM4 antagonist: 8; CHRM5 PAM: -1

How did CCC(=O)N1CCc2cc(S(=O)(=O)CCC(=O)Nc3nc(C)cs3)ccc21 do in these assays?
CHRM4 agonist: 1; M4 PAM: 6; CHRM5 antagonist: -3; CHRM5 agonist: -1; CHRM4 antagonist: -10; CHRM5 PAM: 28*

Results for Cc1cccc2sc(N(CCCN(C)C)C(=O)c3ccc4ncsc4c3)nc12 ?
CHRM4 agonist: 11; M4 PAM: 34*; CHRM5 antagonist: 11; CHRM5 agonist: -6; CHRM4 antagonist: 30*; CHRM5 PAM: -2

How did O=C(C[C@H]1C/C=C/CC[C@H](Cc2ccc(F)cc2)C(=O)O[C@H](c2ccccc2)CNC1=O)NCCO do in these assays?
CHRM4 agonist: 1; M4 PAM: 2; CHRM5 antagonist: 5; CHRM5 agonist: -1; CHRM4 antagonist: 2; CHRM5 PAM: -3

How did C=C1c2cc(C)ccc2NC(=O)N1c1ccc(C)cc1 do in these assays?
CHRM4 agonist: 0; M4 PAM: 29*; CHRM5 antagonist: -6; CHRM5 agonist: -1; CHRM4 antagonist: -1; CHRM5 PAM: 5
